Assay results gathered from unrelated publications.
Each line is one published result; the experiments were not run side by side.
Target: Mu-type opioid receptor (OPRM1, Homo sapiens, UniProt P35372)

| SMILES | assay | test system | conditions | measurement | result |
| --- | --- | --- | --- | --- | --- |
| Clc1ccc2c(C3CCN(CCc4c[nH]c5ccccc45)CC3)c[nH]c2c1 | ligand displacement, radioligand | – | 10 µM | inhibition | 93% |
| CCCCC/C=C\C/C=C\C/C=C\C/C=C\CCCC(=O)O | ligand displacement, radioligand | – | 10 µM, cell membranes | inhibition | 80% |
| CN(C)C(=O)Cn1cc(-c2nc(C3(c4ccc(-c5cnc(N)nc5)cc4)CC3)no2)cn1 | cell-free assay | – | 10 µM | inhibition | 12.6% |
| Nc1ncc(-c2nc(N3CCOCC3)nc(N3CCOCC3)n2)c(C(F)F)n1 | cell-free assay, radioligand | – | 10 µM | remaining signal | 104% |
| CC[C@@H]1CN2CC[C@@]3(O)C(=Nc4cccc(OC)c43)[C@@H]2C[C@@H]1/C(=C\OC)C(=O)OC | β-arrestin recruitment, agonist | – | – | Emax | < 50% |
| COCc1c(-c2cc3cc(C)cc(OC)c3s2)c2c(N)ncnn2c1CN1CCNC(=O)C1 | ligand displacement, radioligand | – | 10 µM | inhibition | 31% |
| CC1(C)SSC(C)(C)[C@@H](NC(=O)[C@@H](N)Cc2ccc(O)cc2)C(=O)NCC(=O)N[C@@H](Cc2ccccc2)C(=O)N2CCN(CC2)C(=O)[C@H](Cc2ccccc2)NC(=O)CNC(=O)[C@@H]1NC(=O)[C@@H](N)Cc1ccc(O)cc1 | cAMP, agonist, luciferase | HEK293 | – | Emax | 86% |
| CN1CCN(c2cc(-c3ccncc3)c(-c3ccc4ccccc4c3)nn2)CC1 | calcium signal, agonist | OPRM1 | 12.5 µM | activation | 0.3% |
| CC1=C(C#N)C(c2ccc3[nH]nc(C)c3c2)C(C#N)=C(C)N1 | ligand displacement | – | 10 µM | inhibition | 2.64% |
| CC(C)N1CCC[C@H]1CNC(=O)c1cn(C2CCCC2)c(=O)c2c1c1ccccc1n2C | ligand displacement, radioligand | – | 10 µM | inhibition | 5% |
| C[C@H](C(=O)N[C@H]1COc2ccccc2[C@@H]1S(C)(=O)=O)c1ccc(F)cc1 | ligand displacement | – | 10 µM | inhibition | -8% |
| COc1ccsc1CNCC[C@@]1(c2ccccn2)CCOC2(CCCC2)C1 | β-arrestin recruitment, agonist | – | – | Emax | < 50% |
| COc1ccsc1CNCC[C@@]1(c2ccccn2)CCOC2(CCCC2)C1 | β-arrestin recruitment, agonist | HEK-293T | – | Emax | < 5% |
| CCN(CC)CCCC[C@H](NC(=O)[C@H](CC(C)C)NC(=O)[C@H](C)NC(=O)[C@H](Cc1ccccc1)NC(=O)c1ccc(C(C)(C)C)cc1)C(=O)N[C@@H](CO)C(=O)OC | ligand displacement, radioligand | – | 10 µM | remaining binding | 48.6% |
| COc1ccc2c(c1)O[C@H](c1ccc(OC)c(OC)c1)C[C@@H]2NC(=O)C1(c2ccc3c(c2)OC(F)(F)O3)CC1 | cell-free assay | – | 10 µM | inhibition | 6.01% |
| c1ccc(C(NCCNC(c2ccccc2)c2ccccc2)c2ccccc2)cc1 | ligand displacement | – | 10 µM | inhibition | 21% |
